Screening data (PubChem)
Only some compounds are listed: those with a hit (about 2.7% of all), similar ones and a draw of the others.
S100A4 inh HTS: inhibitors of S100A4-myosin IIA peptide binding, primary screen, biochemical, fluorescence polarization, TAMRA-MyoIIA peptide; Protein S100-A4 (Homo sapiens), P26447; inhibition, % at 10.7 µM; hit rate 0.14% among 360,000; AID 652163, 2013;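 active means mean inhibition of at least 70% across replicates, with every replicate also reaching that level; inconclusive means mean inhibition reaches 70% but some replicates fall short; inactive means mean inhibition below 70%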
Target sequence (P26447 whole entry, looked up): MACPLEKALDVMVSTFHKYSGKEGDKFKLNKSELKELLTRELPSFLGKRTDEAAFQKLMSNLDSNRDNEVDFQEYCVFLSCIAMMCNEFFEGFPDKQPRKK
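Material: human S100A4 monomer with TAMRA-labelled myosin IIA peptide; buffer or medium: HEPES pH 7.2 with CaCl2, KCl, NaCl, DTT, Triton; compound dosing: one concentration per compound; schedule: 5 min incubation before reading; benchmarks: neutral control DMSO, positive control TFP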
MLL AF4-AF9 inh: inhibitors of AF4 peptide binding to AF9, primary screen, biochemical, AlphaScreen, biotin-AF4 peptide, FLAG-AF9, single point; AID 651704, 2012; hit rate 0.47% among 350,000; inhibition, % at 10 µM;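 active means every replicate reaching a set inhibition limit, whatever the replicate mean, cut at about 25% in these data; inconclusive means mean inhibition reaches that limit but some replicates miss it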;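 further: 0% = plate neutral control median and 100% = total signal loss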
SIRT5 block: SIRT5 desuccinylase inhibitors, primary screen, biochemical, fluorescence imaging, single point, set 5. hit rate 1.1% among 330,000. Purified SirT5, succinyl-peptide AMC, trypsin-coupled fluorescence. inhibition, % at 15 µM. NAD-dependent protein deacylase sirtuin-5, mitochondrial (Homo sapiens), Q9NXA8; in the data active means inhibition above about 15%; inconclusive means no clear call, values can overlap the other calls
Target sequence (Q9NXA8 whole entry, looked up): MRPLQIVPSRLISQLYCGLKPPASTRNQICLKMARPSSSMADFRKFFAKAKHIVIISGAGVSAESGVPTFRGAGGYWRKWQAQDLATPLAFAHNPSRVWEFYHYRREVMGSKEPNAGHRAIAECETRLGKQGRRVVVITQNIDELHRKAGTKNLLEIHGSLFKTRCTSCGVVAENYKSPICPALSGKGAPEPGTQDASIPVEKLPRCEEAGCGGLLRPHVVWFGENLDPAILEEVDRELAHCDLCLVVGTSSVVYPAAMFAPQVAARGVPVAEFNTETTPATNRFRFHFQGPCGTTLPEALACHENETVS
CaV13 FRET inh: Primary screen for inhibitors of IQ motif and Ca2+-dependent inactivation inhibitor domain binding in CACNA1D, Förster resonance energy transfer in living cells, … | HEK cells, CFP/YFP FRET ICDI-IQ, plate reader, 10 min; percent FRET-ratio fall versus neutral wells | inhibition, % at 12.3 µM | hit rate 0.098% among 340,000;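 active means mean replicate inhibition of at least 30% and at least 1% of replicates passing that level; inconclusive means only one of the two criteria is met; inactive means neither criterion is met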;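 further: 0% = median of the neutral control wells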
DENV2 CPE rescue: inhibitors of DENV2 cytopathic effect, primary screen, cell-based, plate reader, single concentration; DENV2-infected cells, cytopathic effect rescue; CPE inhibition, % at 9.99 µM; hit rate 1.7% among 350,000; AID 651640, 2012; in the data active means CPE inhibition above about 20%, passing the limit was not always enough; inconclusive means no clear call, values can overlap the other calls; tested in BHK-21 cells;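 further: 0% = median of neutral control wells and 100% = median of positive control wells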
Active calls of the source: *; ? = inconclusive; . = no result given; ! = not active in a repeat.

SMILES | S100A4 inh HTS | MLL AF4-AF9 inh | SIRT5 block | CaV13 FRET inh | DENV2 CPE rescue
O=C(Nc1ccc(F)cc1)N1CCCCN2[C@@H](CO)[C@H](c3ccc(-c4ccncc4)cc3)[C@@H]2C1 | -10 | 3 | -2 | . | 30*
CC(C)CC(NS(=O)(=O)c1ccc2[nH]c(=O)c(=O)[nH]c2c1)C(=O)O (configuration not stated) | 4 | -2 | 3 | 2 | -3
CC(C)CC#Cc1ccc2c(c1)O[C@H](CN(C)C(=O)c1cccnc1)[C@H](C)CN([C@@H](C)CO)S2(=O)=O | 23 | 1 | -3 | . | -4
Cc1nc2ccc(S(=O)(=O)Nc3cccc(-c4nc5cccnc5s4)c3)cc2s1 | 1 | -1 | 9 | -5 | 1
COc1ccc(NC(=O)N(C)C[C@@H]2OCCCC[C@@H](C)Oc3ccc(NS(=O)(=O)c4ccc(F)cc4)cc3C(=O)N([C@@H](C)CO)C[C@H]2C)cc1 | 6 | -3 | 3 | . | -1
CC(=O)N[C@H]1CC[C@@H](CCNC(=O)C2CCC2)O[C@H]1CO | 6 | -2 | 2 | . | -8
COc1cc(C#Cc2ccc3cc(CCO)oc(=O)c3c2)cc(OC)c1 | -3 | -6 | -4 | -11 | 8
O=C(C[C@@H]1CC[C@H](NC(=O)Nc2cc(F)ccc2F)[C@@H](CO)O1)Nc1ccc(-c2ccccc2)cc1 | 2 | -13 | 0 | . | 7
COc1ccc2c3c(n(C)c2c1)[C@H](CO)N(C(=O)c1cnccn1)CC31CCN(C(C)=O)CC1 | 12 | 0 | 3 | . | -6
C[C@@H]1CN([C@H](C)CO)S(=O)(=O)c2ccc(-c3cncnc3)cc2O[C@H]1CN(C)Cc1ccncc1 | 6 | 5 | 17* | . | 5
CC(=O)N1CC2(C1)[C@H](c1ccc(-c3ccc(C#N)cc3)cc1)[C@H](CO)N2C(=O)C1CC1 | -10 | 3 | -6 | . | -15
C[C@H](O)C#Cc1ccc2c(c1)O[C@@H](CN(C)C(=O)c1ccccc1)[C@H](C)CN([C@H](C)CO)S2(=O)=O | -1 | -1 | -4 | . | -5
C[C@@H]1CN([C@H](C)CO)C(=O)c2cccc(NS(=O)(=O)c3cccs3)c2O[C@H]1CN(C)Cc1ccccc1 | 9 | -1 | 26*! | -6 | -2
CO[C@H](CN(C)S(=O)(=O)c1cccc(Cl)c1)[C@H](C)CN(C(=O)Nc1ccccc1F)[C@H](C)CO | 2 | 1 | -4 | . | 3
CC(C)Cn1nc(NC(=O)c2cccs2)c2cc3ccccc3nc21 | 1 | -7 | 2 | -21 | 4
C[C@H](CO)N1C[C@H](C)[C@H](CN(C)S(=O)(=O)c2ccc(Cl)cc2)Oc2ccc(NC(=O)Nc3ccc4c(c3)OCO4)cc2CC1=O | 9 | 7 | 1 | . | 0
Cc1cc(Cn2nc(C(=O)NCC3CC3)cc2-c2ccccc2)on1 | 0 | -3 | -2 | -5 | 22*
COc1ccc(S(=O)(=O)Nc2ccc3c(c2)C(=O)N([C@H](C)CO)C[C@H](C)[C@H](CN(C)Cc2ccc(C(F)(F)F)cc2)OCCCC[C@H](C)O3)cc1 | 17 | 1 | 39* | . | 1
CC(=O)c1ccc(-c2cnc3c(NC=O)cc(-c4ccccc4Oc4ccccc4)cn23)cc1 | -5 | 3 | . | -5 | -10
COc1ccc(CNC(=O)c2cc(=O)c3cc(C)cc(C)c3o2)cc1 | -15 | 1 | 24* | -17 | ?
Cc1ccc(S(=O)(=O)N(C)C[C@H]2Oc3ccc(NC(=O)Nc4ccccc4)cc3C(=O)N([C@@H](C)CO)C[C@@H]2C)cc1 | 0 | 3 | 0 | . | -2
Cc1ccc(-c2nc3c(Cl)cc(C(F)(F)F)cn3c2Cc2cccc(F)c2)cc1 | -6 | -1 | 22* | -9 | -2
NC(=O)c1ccsc1NC(=O)COC(=O)[C@@H]1CCCN1C(=O)c1cccs1 | -2 | 0 | -1 | -14 | 122*
CCCN1C[C@H](C)[C@@H](OC)CN(C)C(=O)c2ccc(NC(=O)Nc3c(C)noc3C)cc2OC[C@H]1C | 3 | -1 | 2 | . | 21*
CCCCCOC(=O)C1=C(C)NC(=O)NC1c1ccc2c(c1)OCO2 (configuration not stated) | 0 | 3 | . | 12 | -3
SMILES | S100A4 inh HTS | MLL AF4-AF9 inh | SIRT5 block | CaV13 FRET inh | DENV2 CPE rescue
Cc1nc2ccc(S(=O)(=O)Nc3ccc(-c4nc5cccnc5s4)cc3)cc2s1 | -2 | -6 | -2 | 139* | -2
C[C@H]1CN([C@@H](C)CO)C(=O)c2cccc(NS(=O)(=O)c3ccc(F)cc3)c2O[C@@H]1CN(C)Cc1ccc(Cl)c(Cl)c1 | 0 | 3 | 7 | . | 23*
CO[C@H]1CN(C)C(=O)c2ccc(NC(=O)Nc3ccc(Cl)c(Cl)c3)cc2OC[C@H](C)NC[C@H]1C | -5 | 14 | 100* | . | 7
COc1ccc2c3c(n(C)c2c1)[C@H](CO)N(C(=O)NC1CCCC1)CC31CN(C(C)=O)C1 | 16 | 1 | -6 | . | -3
CCc1c(C2(O)CCCCC2)[nH]c2c(C(=O)OC)cc(Cl)cc12 | 4 | -3 | . | -4 | 30*
CC1CC(C)CN(CCOCCSc2ccccc2)C1 (configuration not stated) | ? | -2 | -4 | -2 | 0
CCNC(=O)C[C@H]1CC[C@H]2[C@@H](COC[C@H](O)CN2C(=O)c2cccnc2)O1 | -34 | 1 | 0 | . | 94*
C[C@H]1CCCCO[C@H](CN(C)C(=O)Nc2ccc3c(c2)OCO3)[C@@H](C)CN([C@@H](C)CO)C(=O)c2cc(NC(=O)NC3CCCCC3)ccc2O1 | . | . | . | . | 85*
O=C(Cc1ccccc1)Nc1ccc(C(=O)NCc2ccccc2)cc1 | 0 | -6 | -1 | 1 | -2
COc1cccc(-c2ccc([C@@H]3[C@@H](CO)N4CCCCN(S(=O)(=O)c5cccs5)C[C@@H]34)cc2)c1 | -8 | -5 | 8 | . | 12
O=C(C[C@@H]1C[C@@H]2c3cc(NC(=O)NC4CCCCC4)ccc3O[C@@H]2[C@@H](CO)O1)NCCc1ccccc1 | -66 | -3 | 1 | . | 6
Cc1ccc(S(=O)(=O)Nc2ccc3c(c2)C(=O)N([C@H](C)CO)C[C@@H](C)[C@@H](CN(C)S(=O)(=O)c2ccc(C)cc2)OCCCC[C@@H](C)O3)cc1 | 103* | -1 | 4 | . | ?
COc1cc(CN(CC(C)C)S(=O)(=O)c2ccccc2Br)cc(OC)c1 | -3 | -2 | . | -5 | ?
Cc1noc(C)c1NC(=O)Nc1ccc2c(c1)C(=O)N([C@H](C)CO)C[C@H](C)[C@H](CN(C)Cc1ccc(Cl)c(Cl)c1)OCCCC[C@H](C)O2 | 9 | 4 | 7 | . | 27*
C[C@H](CO)N1C[C@H](C)[C@H](CN(C)C(=O)Nc2ccc(F)cc2)Oc2ccc(NC(=O)CCC(F)(F)F)cc2CC1=O | -8 | -3 | 1 | . | 25*
C[C@H](CO)N1C[C@H](C)[C@@H](CN(C)Cc2ccc(C(=O)O)cc2)Oc2c(NC(=O)Cc3ccccc3)cccc2C1=O | -4 | 6 | 2 | -4 | 53*
